Laboratory results: PubChem BioAssay AID504360 (Broad Institute, 2011)
Active and inactive are the calls of the source.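 Rule for the calls: active = fitted curve rises past 10% of the positive control signal at or below the top valid tested dose; inconclusive = flat fit between 30 and 70%, or an unreliable fit; inactive = the rest, including signal that falls instead.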

System: not listed separately
Experiment: caspase-3/7 activation in A1-2A-tBid MEFs, dose response, orthogonal assay for A1 inhibitor project, cell-based, MEF A1-2A-tBid, luminescence, dry powder, set 3 (AID 504360)
Conditions: MEF A1-2A-tBid cells, caspase-3/7 luminescence, 3 h; at 35 µM (top of the series)
In short: (§1)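 Compound dosing: 100 nL pinned compound / Assay system: mouse embryonic fibroblasts co-expressing A1 and tBid (A1-2A-tBid), primed / Buffer or medium: RPMI-1640, 10% FBS / Timing: 3 h compound at 37 °C, 1 h reagent at room temperature / Measured by: luminescence from Caspase-Glo 3/7 DEVD-luciferin substrate, 1:1 in 50 mM HEPES / Read-out: Caspase-3/7 activity derived from luminescence signal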
With `COc1c([N+](=O)[O-])c(=O)n(C)c2ccccc12` the caspase activation was 1.76% (inactive). For `Cc1ccc(Sc2c(Sc3ccc(C)cc3)c3ccccc3n(C)c2=O)cc1`, the caspase activation was 0.911% (inactive). For `COc1ccc(CCNc2nc(N3CCCC3)nc(N3CCCC3)n2)cc1OC`, the caspase activation was 3.4% (inactive). With `Cc1ccc(Sc2c([N+](=O)[O-])c(=O)n(C)c3ccccc23)cc1` the caspase activation was 10.3% (inactive). In the case of `COc1ccc(N2CCN(c3nc(NCCc4ccc(OC)c(OC)c4)nc(N4CCOCC4)n3)CC2)cc1`, the caspase activation is reported as -0.079% (inactive). In the case of `COc1ccc(CCNc2nc(N3CCOCC3)nc(N3CCOCC3)n2)cc1OC`, the caspase activation is reported as 1.3% (inactive). With `O=C(COc1ccc(Cl)cc1Cl)NNc1nc(N2CCOCC2)nc(N2CCOCC2)n1` the caspase activation was -1.25% (inactive). For `COc1nc2ccccc2c(Cl)c1[N+](=O)[O-]`, the caspase activation was 1.9% (inactive). In the case of `COc1nc2ccccc2c(Sc2ccc(C)cc2)c1[N+](=O)[O-]`, the caspase activation is reported as 1.61% (inactive). In the case of `Cc1ccc(Sc2c([N+](=O)[O-])c(=O)n(Cc3ccccc3)c3ccccc23)cc1`, the caspase activation is reported as 3.46% (inactive). In the case of `Cn1c(=O)c(Sc2ccccn2)c(Sc2ccccn2)c2ccccc21`, the caspase activation is reported as 3.1% (inactive). For `O=c1[nH]c2ccccc2c(O)c1[N+](=O)[O-]`, the caspase activation was 2.36% (inactive). With `C/C(=N\Nc1nc(N2CCCCC2)nc(N2CCCCC2)n1)c1ccc(F)cc1` the caspase activation was -0.355% (inactive). With `CCn1c(=O)c(Sc2ccc(C)cc2)c(Sc2ccc(C)cc2)c2ccccc21` the caspase activation was 5.31% (inactive). For `COCCn1c(=O)c(Sc2ccc(C)cc2)c(Sc2ccc(C)cc2)c2ccccc21`, the caspase activation was 1.26% (inactive). In the case of `CCn1c(=O)c([N+](=O)[O-])c(Sc2ccc(C)cc2)c2ccccc21`, the caspase activation is reported as 1.72% (inactive). With `Cc1ccc(Sc2c(Sc3ccc(C)cc3)c3ccccc3n(Cc3ccccc3)c2=O)cc1` the caspase activation was 1.55% (inactive).

System: MEF A1-2A-tBid cells, caspase-3/7 luminescence, 3 h
Experiment: as above
Conditions: not given
In short: as §1
For `O=c1[nH]c2ccccc2c(Cl)c1[N+](=O)[O-]`, the AC10 was 2.54 µM. For `O=c1c([N+](=O)[O-])c(Cl)c2ccccc2n1Cc1ccccc1`, the AC10 was 12.4 µM. In the case of `Cc1ccc(S(=O)(=O)c2c([N+](=O)[O-])c(=O)n(C)c3ccccc23)cc1`, the AC10 is reported as 3.19 µM. With `CC1(C)CCC(c2ccc(Cl)cc2)=C(CN2CCN(c3ccc(C(=O)NS(=O)(=O)c4ccc(N[C@H](CCN5CCOCC5)CSc5ccccc5)c(S(=O)(=O)C(F)(F)F)c4)cc3)CC2)C1` the AC10 was 0.579 µM. `CCn1c(=O)c([N+](=O)[O-])c(Cl)c2ccccc21` showed an AC10 of 1.95 µM. In the case of `Cn1c(=O)c([N+](=O)[O-])c(Sc2ccccn2)c2ccccc21`, the AC10 is reported as 2.95 µM. With `Cn1c(=O)c([N+](=O)[O-])c(Cl)c2ccccc21` the AC10 was 1.88 µM. For `Cn1c(=O)c([N+](=O)[O-])c(S(C)(=O)=O)c2ccccc21`, the AC10 was 3.28 µM. Work on `COCCn1c(=O)c([N+](=O)[O-])c(Cl)c2ccccc21` yielded an AC10 of 1.47 µM. For `COCCn1c(=O)c([N+](=O)[O-])c(Sc2ccc(C)cc2)c2ccccc21`, the AC10 was 16.7 µM.
